Compound activity (PubChem)
Hits are enriched below; roughly 3% of the tested compounds scored in any of these assays.
NRP1-CendR mod: modulators of CendR peptide binding to NRP-1, primary screen, biochemical, fluorescence polarization, uHTS | Neuropilin-1 (Homo sapiens), O14786 | FAM-RPARPAR peptide binding to NRP-1 | inhibition, % at 25 µM | 360,000 tested, 0.85% active | AID 602438, 2012;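 active means inhibition or corrected inhibition above about 18%, plus a signal ratio from 0.5 to 1.5, limit read from the data, passing the limit was not always enough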
DDE Tn7 FP inh: inhibitors of Tn7 peptide binding to fibrin DD(E), primary screen, biochemical, fluorescence polarization, human fibrin, Tn7 probe | Fibrinogen beta chain (Homo sapiens), P02675 | FP displacement of FITC-Tn7 peptide from fibrin DD(E); 0% = median of compound wells per plate | inhibition, % at 8.3 µM | 370,000 tested, 0.13% active | AID 720508, 2013;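 active means inhibition above the mean of compounds falling within the control limits plus 3 SD of them, cut at about 14% in these data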;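 further: 0% = plate median of compound wells and 100% = 10 µM Aha-Tn7 peptide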
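Also added: labelled Tn7 tracer, 0.1 µM; Assay system: human fibrin DD(E) protein; Amount: 2 µM fibrin DD(E); Schedule: 10 min compound pre-incubation, 3 h probe incubation at room temperature; Repeats: one replicate per compound; Read-out basis: percent inhibition; Measured by: fluorescence polarization of the labelled Tn7 tracer.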
Tn6 DDE FP: inhibitors of Tn6 peptide binding to fibrin DD(E), primary screen, biochemical, fluorescence polarization, human fibrin, Tn6 probe; Fibrinogen beta chain (Homo sapiens), P02675; Fibrin DD(E) TRITC-Tn6 fluorescence polarization displacement; inhibition, % at 8.3 µM; 370,000 tested, 0.21% active; AID 720509, 2013;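 active means inhibition above a per-campaign cutoff: mean of compounds within control limits plus 3 SD, cut at about 15% in these data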;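 further: 0% = median of all compound wells on the plate and 100% = blocking peptide control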
proKLK7 act: proKLK7 zymogen activators, primary screen, biochemical, fluorescence intensity; 370,000 tested, 0.9% active; activation, % at 7 µM; purified proKLK7, EDANS-DABCYL substrate fluorescence; 100% is mature enzyme control, 0% vehicle; Kallikrein-7 (Homo sapiens), P49862;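 active means activation above the mean of all tested compounds plus 3 SD, computed per campaign excluding outliers beyond control limits, cut at about 13% in these data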
PLCb3 inh: human PLC-beta3 inhibitors, primary screen, biochemical, fluorescence; inhibition, % at 12.2 µM; Purified PLC-beta3, fluorogenic substrate; 370,000 tested, 0.18% active; 1-phosphatidylinositol 4,5-bisphosphate phosphodiesterase beta-3 (Homo sapiens), Q01970; AID 720704, 2013; in the data active means inhibition above about 11%;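 further: 0% = median of compound wells on plate and 100% = full blocker control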
Target sequence (Q01970 whole entry, looked up): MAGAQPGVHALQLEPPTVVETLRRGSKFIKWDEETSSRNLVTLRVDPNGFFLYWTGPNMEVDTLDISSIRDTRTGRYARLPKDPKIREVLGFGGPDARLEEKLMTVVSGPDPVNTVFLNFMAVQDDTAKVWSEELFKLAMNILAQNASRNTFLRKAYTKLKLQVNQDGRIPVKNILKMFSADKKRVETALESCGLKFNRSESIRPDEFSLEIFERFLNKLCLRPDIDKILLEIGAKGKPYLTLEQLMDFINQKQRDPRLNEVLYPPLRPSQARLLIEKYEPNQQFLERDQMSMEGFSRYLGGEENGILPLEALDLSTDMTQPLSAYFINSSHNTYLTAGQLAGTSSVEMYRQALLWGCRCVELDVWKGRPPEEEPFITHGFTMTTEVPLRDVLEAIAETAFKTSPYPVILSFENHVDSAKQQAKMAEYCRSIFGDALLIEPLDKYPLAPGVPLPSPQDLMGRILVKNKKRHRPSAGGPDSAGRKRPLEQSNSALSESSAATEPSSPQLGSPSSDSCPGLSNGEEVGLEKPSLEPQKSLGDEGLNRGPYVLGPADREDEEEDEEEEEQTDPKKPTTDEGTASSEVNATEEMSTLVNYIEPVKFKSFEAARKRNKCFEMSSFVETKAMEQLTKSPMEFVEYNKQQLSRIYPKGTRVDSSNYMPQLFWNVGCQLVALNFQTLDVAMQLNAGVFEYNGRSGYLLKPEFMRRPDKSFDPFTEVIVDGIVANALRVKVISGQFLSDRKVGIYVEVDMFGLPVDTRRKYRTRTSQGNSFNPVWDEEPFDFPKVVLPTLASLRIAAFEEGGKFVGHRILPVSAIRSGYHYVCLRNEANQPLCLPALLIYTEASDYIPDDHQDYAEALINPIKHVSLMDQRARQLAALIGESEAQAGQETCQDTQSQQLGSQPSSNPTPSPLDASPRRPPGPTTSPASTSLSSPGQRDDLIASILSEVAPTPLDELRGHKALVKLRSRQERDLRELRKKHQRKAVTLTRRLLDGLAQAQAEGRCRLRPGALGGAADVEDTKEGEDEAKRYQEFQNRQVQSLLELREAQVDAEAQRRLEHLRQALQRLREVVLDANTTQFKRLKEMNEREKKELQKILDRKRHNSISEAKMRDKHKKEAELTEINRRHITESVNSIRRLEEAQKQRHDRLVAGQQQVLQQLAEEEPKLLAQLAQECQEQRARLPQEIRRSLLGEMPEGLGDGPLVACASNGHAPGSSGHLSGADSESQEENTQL
PLCg1 inh: PLC-gamma1 enzyme inhibitors, primary screen, biochemical, fluorescence, purified enzyme; 1-phosphatidylinositol 4,5-bisphosphate phosphodiesterase gamma-1 (Homo sapiens), P19174; fluorogenic substrate; inhibition, % at 12.2 µM; 370,000 tested, 0.84% active
PLCgamma1 ctr: PLC-gamma1 enzyme inhibitors, counter-screen for PLC-beta3 inhibitor project, biochemical, fluorescence; shares compounds with PLCg1 inh; purified PLC-gamma1, fluorogenic substrate; inhibition, % at 12.3 µM; 3,300 tested, 3.1% active
PLCbeta3 conf: PLC-beta3 inhibitor confirmation, biochemical, fluorescence, purified enzyme; 3,300 tested, 1% active; fluorogenic substrate fluorescence; AID 743261, 2014; shares compounds with PLCg1 inh; inhibition, % at 12.3 µM; in the data active means inhibition above about 11%
An asterisk follows results filed as active. Unless noted, no stated cut-off is given here; in the data, active means inhibition above about 9.5%; inactive means the rest.

For COc1cccc(COCCN2CCN(S(=O)(=O)c3ccc(C)cc3)CCC2=O)c1 the results were NRP1-CendR mod 0, DDE Tn7 FP inh -5, Tn6 DDE FP -6, proKLK7 act 0, PLCb3 inh 10, PLCg1 inh 12*, PLCgamma1 ctr -7 and PLCbeta3 conf -4.
`C#CCOc1ccc(Br)cc1C(c1c(C)[nH][nH]c1=O)c1c(C)[nH][nH]c1=O` gave NRP1-CendR mod 6, DDE Tn7 FP inh 0, Tn6 DDE FP 1, proKLK7 act -1, PLCb3 inh -2, PLCg1 inh 62*, PLCgamma1 ctr -3 and PLCbeta3 conf -1.
CSc1nnc(-c2nnc(SC)n2-c2ccccc2)n1-c1ccccc1 was read as NRP1-CendR mod -12, DDE Tn7 FP inh -4, Tn6 DDE FP 0, proKLK7 act 0, PLCb3 inh 4 and PLCg1 inh 5.
For CC(C)COc1ccc(C(=O)Nc2ccc(NC(=O)c3ccco3)c(Cl)c2)cc1 the results were NRP1-CendR mod 1, DDE Tn7 FP inh -8, Tn6 DDE FP 2, proKLK7 act -1, PLCb3 inh 9 and PLCg1 inh 3.
Screening COc1ccc(N2CC(C(=O)Nc3ccc(S(=O)(=O)N4CCCC4)cc3)CC2=O)cc1 (configuration not stated) returned NRP1-CendR mod 3, DDE Tn7 FP inh -6, Tn6 DDE FP -8, proKLK7 act 0, PLCb3 inh -5 and PLCg1 inh 2.
Screening CCOC(=O)N/N=C/c1ccc(Oc2ccccc2)cc1 returned NRP1-CendR mod 3, DDE Tn7 FP inh -5, Tn6 DDE FP 1, proKLK7 act 0, PLCb3 inh 9, PLCg1 inh 9.6*, PLCgamma1 ctr 6 and PLCbeta3 conf 10.
`CC(C)CNc1cccc2c1S(=O)(=O)N(Cc1cn(Cc3ccc(F)cc3)nn1)Cc1ccccc1O2` gave DDE Tn7 FP inh 4, Tn6 DDE FP 3, proKLK7 act -10, PLCb3 inh -18 and PLCg1 inh -12.
O=C(O)c1ccc(CSc2ccccn2)cc1 was read as NRP1-CendR mod 10, DDE Tn7 FP inh -4, Tn6 DDE FP -8, proKLK7 act 0, PLCb3 inh 2 and PLCg1 inh -2.
Screening CC(C)C[C@@H](CO)N1CCN(C)CCC1=O returned NRP1-CendR mod 9, DDE Tn7 FP inh -7, Tn6 DDE FP -6, proKLK7 act 0, PLCb3 inh 5, PLCg1 inh 14*, PLCgamma1 ctr -6 and PLCbeta3 conf -2.
`CCOC(=O)CN(C(=O)Cn1nnc(-c2ccc(C)cc2)n1)C(CC)C(=O)NC1CCCC1` (configuration not stated) gave NRP1-CendR mod 8, DDE Tn7 FP inh -1, Tn6 DDE FP 1, proKLK7 act -1, PLCb3 inh 6, PLCg1 inh 13*, PLCgamma1 ctr -1 and PLCbeta3 conf -8.
For O=C(COC(=O)CC12CC3CC(CC(Br)(C3)C1)C2)NC(=O)NCc1ccco1 the results were NRP1-CendR mod 0, DDE Tn7 FP inh -5, Tn6 DDE FP -10, proKLK7 act 0, PLCb3 inh 7, PLCg1 inh 11*, PLCgamma1 ctr -7 and PLCbeta3 conf -6.
CCN(CC)CCCNC(=O)C1CCC(=O)N(c2ccc(OC)cc2)C1c1ccc(F)cc1 (configuration not stated) was read as NRP1-CendR mod 10, DDE Tn7 FP inh -3, Tn6 DDE FP 5, proKLK7 act 0, PLCb3 inh 0, PLCg1 inh 12*, PLCgamma1 ctr 6 and PLCbeta3 conf 3.
For CCOC(=O)N/N=C/c1ccc(C)o1 the results were NRP1-CendR mod -22, DDE Tn7 FP inh -3, Tn6 DDE FP -2, proKLK7 act 0, PLCb3 inh 2 and PLCg1 inh 0.
CC(Oc1ccc(Cl)cc1Cl)C(=O)Nc1cccc(O)c1 (configuration not stated) was read as NRP1-CendR mod 9, DDE Tn7 FP inh 1, Tn6 DDE FP 0, proKLK7 act 0, PLCb3 inh -2 and PLCg1 inh -3.
For O=C(CCNS(=O)(=O)c1ccccc1)NCCCSc1ccccc1 the results were NRP1-CendR mod -6, DDE Tn7 FP inh 5, Tn6 DDE FP -2, proKLK7 act 0, PLCb3 inh -9 and PLCg1 inh 7.
For NC(=O)CC[C@H](NC(=O)c1ccc(F)cc1)C(=O)OCC(=O)NCc1ccc(F)cc1 the results were NRP1-CendR mod 8, DDE Tn7 FP inh 2, Tn6 DDE FP 5, proKLK7 act 0, PLCb3 inh 4, PLCg1 inh 10*, PLCgamma1 ctr -2 and PLCbeta3 conf -2.
`O=c1cc2oc3cc(O)c(O)cc3c(-c3ccccc3[N+](=O)[O-])c-2cc1O` gave NRP1-CendR mod -14, DDE Tn7 FP inh 3, Tn6 DDE FP -3, proKLK7 act 0, PLCb3 inh 9, PLCg1 inh 13*, PLCgamma1 ctr 17* and PLCbeta3 conf 9.
Screening Cn1c(N)c(C(=O)COC(=O)/C=C/c2ccc(F)cc2)c(=O)n(C)c1=O returned NRP1-CendR mod 6, DDE Tn7 FP inh 2, Tn6 DDE FP -6, proKLK7 act 0, PLCb3 inh -5 and PLCg1 inh 1.
CCn1c(=O)cc(OCC(=O)NCc2ccco2)c2ccccc21 was read as NRP1-CendR mod 4, DDE Tn7 FP inh 6, Tn6 DDE FP -4, proKLK7 act 0, PLCb3 inh -5, PLCg1 inh 12*, PLCgamma1 ctr 6 and PLCbeta3 conf -1.
For O=C(NCC1CCN(Cc2ccc(Cl)cc2)CC1)C1CCCN(c2ncnc3c2nc2n3CCCCC2)C1 (configuration not stated) the results were NRP1-CendR mod 6, DDE Tn7 FP inh -2, Tn6 DDE FP -7, proKLK7 act 1, PLCb3 inh -7, PLCg1 inh 11*, PLCgamma1 ctr -3 and PLCbeta3 conf -2.
